Assay results: ChEMBL document CHEMBL4049428, “Exploring Derivatives of Quinazoline Alkaloid l-Vasicine as Cap Groups in the Design and Biological Mechanistic Evaluation of Novel Antitumor Histone Deacetylase Inhibitors” (J Med Chem, 2017)
Active and inactive are the calls of the source. The calls are words filed in the database; no cut-off is given here.

What was measured:
Histone deacetylase 5 = Histone deacetylase 5 (Homo sapiens, UniProt Q9UQL6); assay: Inhibition of HDAC 5 in human HeLa nuclear extract using fluorogenic HDAC class 2A substrate measured after 60 mins by fluorometric analysis
Histone deacetylase 11 = Histone deacetylase 11 (Homo sapiens, UniProt Q96DB2); assay: Inhibition of HDAC 11 in human HeLa nuclear extract using fluorogenic HDAC class 2A substrate measured after 60 mins by fluorometric analysis
Caco-2 = assay: Cytotoxicity against human Caco2 cells assessed as growth inhibition at 10 uM after 48 hrs by MTT assay; type: functional; details: Caco-2, 48 h, read-out: GI
Method in brief: (§1)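 MTT assay, 48 h exposure; adherent lines seeded 12 h and suspension lines 4 h before compound. Media: RPMI-1640/10% FCS (THP-1, HL-60, Colo-205, Caco-2, A549), DMEM/10% FCS (A549, MIAPaCa-2, MCF-7). MTT 4 h, formazan dissolved in DMSO, absorbance 570 nm. Mean ± S.D of three experiments in triplicate; SAHA 5 µM reference.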

MIA PaCa-2 = assay: Cytotoxicity against human MIAPaCa2 cells assessed as growth inhibition at 10 uM after 48 hrs by MTT assay; type: functional; details: MIA PaCa-2, 48 h, read-out: GI; method in brief: as §1
PC-3 = assay: Cytotoxicity against human PC3 cells assessed as growth inhibition at 10 uM after 48 hrs by MTT assay; type: functional; details: PC-3, 48 h, read-out: GI
A549 = assay: Cytotoxicity against human A549 cells assessed as growth inhibition at 10 uM after 48 hrs by MTT assay; type: functional; details: A549, 48 h, read-out: GI; method in brief: as §1
MCF7 [1] = assay: Cytotoxicity against human MCF7 cells assessed as growth inhibition at 10 uM after 48 hrs by MTT assay; type: functional; details: MCF7, 48 h, read-out: GI; method in brief: as §1
HL-60 [2] = assay: Cytotoxicity against human HL60 cells assessed as growth inhibition after 48 hrs by MTT assay; type: functional, cell-based; details: HL-60, 48 h
MOLT-4 [3] = assay: Cytotoxicity against human MOLT4 cells assessed as growth inhibition after 48 hrs by MTT assay; type: functional, cell-based; details: MOLT-4, 48 h
COLO 205 = assay: Cytotoxicity against human COLO205 cells assessed as growth inhibition after 48 hrs by MTT assay; type: functional, cell-based; details: COLO 205, 48 h
MCF7 [4] = assay: Cytotoxicity against human MCF7 cells assessed as growth inhibition after 48 hrs by MTT assay; type: functional, cell-based; details: MCF7, 48 h
P388 = assay: Antitumor activity against mouse P388 cells implanted in CDF1 mouse assessed as increase in median survival time at 50 mg/kg, ip administered for 9 consecutive days; type: functional
Method in brief: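 P388 leukemia cells were harvested from 6–7-day-old ascites grown in the peritoneum of female DBA/2 mice. Female CDF1 mice (18–23 g) received 5×10^5 cells i.p. on day 0. Next day they were randomized into groups of 7 and dosed i.p. daily for 9 consecutive days; controls got 0.2 ml normal saline. Mortality was followed to day 18, with median survival time and %T/C calculated.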

HL-60 [5] = assay: Induction of mitochondrial membrane potential loss in human HL60 cells at 1 uM measured after 48 hrs by Rh123 dye-based flow cytometric analysis (reference value: 5.6%); type: functional
Method in brief: (§2)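 Cells seeded in 6-well plates 2-4 h, then 48 h with compound; Rh-123 1 µM added for the final half hour; cells centrifuged, washed twice in PBS, resuspended in PBS, and Ψm loss quantified by flow cytometry as percentage of cells.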

HL-60 [6] = assay: Induction of mitochondrial membrane potential loss in human HL60 cells assessed as intact mitochondrial membrane potential at 1 uM measured after 48 hrs by Rh123 dye-based flow cytometric analysis (reference value: 91.3%); type: functional; method in brief: as §2
HL-60 [7] = assay: Induction of mitochondrial membrane potential loss in human HL60 cells at 0.125 uM measured after 48 hrs by Rh123 dye-based flow cytometric analysis (reference value: 5.6%); type: functional; method in brief: as §2
HL-60 [8] = assay: Induction of mitochondrial membrane potential loss in human HL60 cells assessed as intact mitochondrial membrane potential at 0.125 uM measured after 48 hrs by Rh123 dye-based flow cytometric analysis (reference value: 91.3%); type: functional; method in brief: as §2
HL-60 [9] = assay: Induction of mitochondrial membrane potential loss in human HL60 cells at 5 uM measured after 48 hrs by Rh123 dye-based flow cytometric analysis (reference value: 5.6%); type: functional; method in brief: as §2
HL-60 [10] = assay: Induction of mitochondrial membrane potential loss in human HL60 cells at 10 uM measured after 48 hrs by Rh123 dye-based flow cytometric analysis (reference value: 5.6%); type: functional; method in brief: as §2
MOLT-4 [11] = assay: Induction of mitochondrial membrane potential loss in human MOLT4 cells at 1 uM measured after 48 hrs by Rh123 dye-based flow cytometric analysis (reference value: 9.6%); type: functional; method in brief: as §2
MOLT-4 [12] = assay: Induction of mitochondrial membrane potential loss in human MOLT4 cells assessed as intact mitochondrial membrane potential at 1 uM measured after 48 hrs by Rh123 dye-based flow cytometric analysis (reference value: 90.4%); type: functional; method in brief: as §2
MOLT-4 [13] = assay: Induction of mitochondrial membrane potential loss in human MOLT4 cells assessed as intact mitochondrial membrane potential at 0.125 uM measured after 48 hrs by Rh123 dye-based flow cytometric analysis (reference value: 90.4%); type: functional; method in brief: as §2
MOLT-4 [14] = assay: Induction of mitochondrial membrane potential loss in human MOLT4 cells assessed as intact mitochondrial membrane potential at 5 uM measured after 48 hrs by Rh123 dye-based flow cytometric analysis (reference value: 90.4%); type: functional; method in brief: as §2
MOLT-4 [15] = assay: Induction of mitochondrial membrane potential loss in human MOLT4 cells at 10 uM measured after 48 hrs by Rh123 dye-based flow cytometric analysis (reference value: 9.6%); type: functional; method in brief: as §2
HL-60 [16] = assay: Induction of reactive oxygen species in human HL60 cells at 10 uM measured after 48 hrs by H2DCFDA dye-based flow cytometric analysis (reference value: 0.4%); type: functional
MOLT-4 [17] = assay: Induction of reactive oxygen species in human MOLT4 cells at 10 uM measured after 48 hrs by H2DCFDA dye-based flow cytometric analysis (reference value: 1.1%); type: functional
HL-60 [18] = assay: Induction of DNA damage in human HL60 cells by comet assay; type: functional, cell-based
Method in brief: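 Alkaline comet assay on HL-60 cells in 0.5% low-melting agarose; lysis 2 h cold (2.5 M NaCl, 100 mM Na2EDTA, 10 mM Tris, pH 10, plus 1% Triton X-100); electrophoresis pH>13, 24 V, 300 mA, 40 min; neutralised pH 7.5, ethidium bromide stained; about 100 cells scored by image analysis, dim light.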

HL-60 [19] = assay: Induction of autophagy in human HL60 cells assessed as acidic vacuole formation in cytoplasm at 10 uM after 48 hrs by acridine orange dye-based fluorescent microscopic analysis; type: functional, cell-based
Method in brief: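 Cells treated 48 h with a range of compound concentrations, SAHA 1.0 µM as positive control; acridine orange 1 µg/ml added 15 min before end at 37°C; cells washed in PBS and acidic vacuoles viewed by fluorescence microscopy.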

THP-1 = assay: Antimigratory activity in human THP1 cells at 10 uM after 48 hrs by wound healing assay; type: functional, cell-based
Method in brief: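 THP-1 cells seeded at high density, attached overnight; monolayer scratched with a pipette tip, debris removed by PBS washes, then test compound added after wounding. Incubated 48 h under standard culture conditions (37°C, 5% CO2); wound images taken at various intervals from time zero.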

Sequence of Histone deacetylase 5 (Q9UQL6 whole entry): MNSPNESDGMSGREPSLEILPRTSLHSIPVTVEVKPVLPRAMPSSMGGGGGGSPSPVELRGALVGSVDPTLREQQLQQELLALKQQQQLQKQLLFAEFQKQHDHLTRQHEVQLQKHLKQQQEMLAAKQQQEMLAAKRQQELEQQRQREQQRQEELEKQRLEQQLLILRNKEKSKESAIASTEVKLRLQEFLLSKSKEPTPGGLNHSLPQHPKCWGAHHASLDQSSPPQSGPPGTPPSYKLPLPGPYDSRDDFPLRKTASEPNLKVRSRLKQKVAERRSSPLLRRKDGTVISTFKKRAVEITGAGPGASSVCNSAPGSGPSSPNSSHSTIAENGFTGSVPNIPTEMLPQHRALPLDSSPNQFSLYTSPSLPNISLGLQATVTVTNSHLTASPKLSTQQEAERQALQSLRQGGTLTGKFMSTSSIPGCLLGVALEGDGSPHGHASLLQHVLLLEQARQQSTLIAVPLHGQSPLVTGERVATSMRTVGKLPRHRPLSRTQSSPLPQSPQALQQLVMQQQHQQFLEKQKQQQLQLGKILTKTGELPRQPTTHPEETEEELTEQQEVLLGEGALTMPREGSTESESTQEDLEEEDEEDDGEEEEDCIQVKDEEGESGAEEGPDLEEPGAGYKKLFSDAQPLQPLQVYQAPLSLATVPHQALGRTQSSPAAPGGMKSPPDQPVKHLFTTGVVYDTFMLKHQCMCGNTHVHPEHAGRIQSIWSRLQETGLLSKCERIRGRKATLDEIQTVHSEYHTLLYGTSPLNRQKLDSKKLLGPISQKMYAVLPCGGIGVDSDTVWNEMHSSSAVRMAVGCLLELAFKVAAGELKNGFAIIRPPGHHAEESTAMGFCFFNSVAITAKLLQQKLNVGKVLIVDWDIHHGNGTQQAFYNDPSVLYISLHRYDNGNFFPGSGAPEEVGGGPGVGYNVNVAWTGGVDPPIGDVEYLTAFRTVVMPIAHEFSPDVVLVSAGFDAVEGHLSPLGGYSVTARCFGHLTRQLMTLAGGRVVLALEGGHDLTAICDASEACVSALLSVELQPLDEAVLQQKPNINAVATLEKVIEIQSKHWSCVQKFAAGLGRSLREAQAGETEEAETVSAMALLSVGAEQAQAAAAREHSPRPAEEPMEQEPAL
Sequence of Histone deacetylase 11 (Q96DB2 whole entry): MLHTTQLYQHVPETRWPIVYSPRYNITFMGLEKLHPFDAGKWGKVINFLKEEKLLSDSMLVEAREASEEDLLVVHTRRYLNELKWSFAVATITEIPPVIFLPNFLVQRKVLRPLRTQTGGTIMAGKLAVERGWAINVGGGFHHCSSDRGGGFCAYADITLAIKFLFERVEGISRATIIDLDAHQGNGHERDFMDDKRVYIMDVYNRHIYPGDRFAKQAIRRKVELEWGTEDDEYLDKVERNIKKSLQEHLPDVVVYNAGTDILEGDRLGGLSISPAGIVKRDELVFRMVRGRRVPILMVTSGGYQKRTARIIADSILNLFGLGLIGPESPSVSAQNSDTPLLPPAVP

Q: What does the source list for `O=C(CCCCCCC(=O)Nc1ccccc1CN1CC[C@H](O)C1)NO`?
A: IC50 (Histone deacetylase 5): 5390 nM; IC50 (Histone deacetylase 11): > 10000 nM; inhibition of growth at 10 µM (Caco-2): 58%; inhibition of growth at 10 µM (MIA PaCa-2): 93%; inhibition of growth at 10 µM (PC-3): 29%; inhibition of growth at 10 µM (A549): 84%; inhibition of growth at 10 µM (MCF7 [1]): 93%; IC50 (HL-60 [2]): 1000 nM; IC50 (MOLT-4 [3]): 810 nM; IC50 (COLO 205): 600 nM; IC50 (MCF7 [4]): 1500 nM; T/C (P388): 92.47%; Activity (HL-60 [5]): 6.2%; Activity (HL-60 [6]): 90.4%; Activity (HL-60 [7]): 7.5%; Activity (HL-60 [8]): 89%; Activity (HL-60 [9]): 12.1%; Activity (HL-60 [10]): 32%; Activity (MOLT-4 [11]): 4.9%; Activity (MOLT-4 [12]): 95.1%; Activity (MOLT-4 [13]): 97.6%; Activity (MOLT-4 [14]): 42.5%; Activity (MOLT-4 [15]): 67.5%; Activity (HL-60 [16]): 0.1%; Activity (MOLT-4 [17]): 0.9%; Activity (HL-60 [18]): Dose-dependent effect; Activity (HL-60 [19]): Active; Activity (THP-1): Active
